This passage reports Activity results from ChEMBL document CHEMBL5678815 (Clin Cancer Res, 2017).

Experiment [1] concerns the target Serine/threonine-protein kinase PAK 3 (Homo sapiens) (UniProt O75914). Put plainly: Inhibition of human PAK3 assessed as remaining activity at 1 uM by ATP-competition binding assay relative to control. In a few lines: (§1)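 Single-point profiling at 1μM in an ATP-site-dependent competition binding assay across a panel of 395 human kinases, including mutant forms. The read-out is kinase binding signal in the presence of test agent, expressed as inhibition relative to the control signal. This screen assessed noncovalent binding interactions.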

Experiment [2] relates to Epidermal growth factor receptor (Homo sapiens), P00533 [UNDEFINED MUTATION]. Nature of the experiment: Inhibition of human EGFR L747-E749del/A750P mutant assessed as remaining activity at 1 uM by ATP-competition binding assay relative to control. The essentials: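 KINOMEscan ATP-site-dependent competition binding assay across a 395-kinase human panel including mutants; compound tested at 1μM; binding expressed relative to control signal.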

Experiment [3] deals with Serine/threonine-protein kinase Chk2 (Homo sapiens) (UniProt O96017). Nature of the experiment: Inhibition of human CHEK2 assessed as remaining activity at 1 uM by ATP-competition binding assay relative to control. In a few lines:
(§2)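 KINOMEscan ATP-site-dependent competition binding panel of 395 human kinases, with compound tested at 1 μM. Binding is reported as remaining signal relative to control.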

In experiment [4] the target is LIM domain kinase 1 (Homo sapiens) (UniProt P53667). Put plainly: Inhibition of human LIMK1 assessed as remaining activity at 1 uM by ATP-competition binding assay relative to control. The essentials: as §1
Experiment [5] relates to Mast/stem cell growth factor receptor Kit (Homo sapiens), P10721 [V559D]. Nature of the experiment: Inhibition of human KIT V559D mutant assessed as remaining activity at 1 uM by ATP-competition binding assay relative to control. The essentials:
as §1

Experiment [6] deals with Tyrosine-protein kinase HCK (Homo sapiens) (UniProt P08631). Nature of the experiment: Inhibition of human HCK assessed as remaining activity at 1 uM by ATP-competition binding assay relative to control. In a few lines:
as §1

Experiment [7] deals with Tyrosine-protein kinase JAK1 (Homo sapiens) (UniProt P23458). Nature of the experiment: Inhibition of human JAK1 JH2 domain assessed as remaining activity at 1 uM by ATP-competition binding assay relative to control. The essentials:
as §1

The target of experiment [8] is Calcium/calmodulin-dependent protein kinase kinase 2 (Homo sapiens) (UniProt Q96RR4). Nature of the experiment: Inhibition of human CAMKK2 assessed as remaining activity at 1 uM by ATP-competition binding assay relative to control. In a few lines:
as §2

Experiment [9] deals with Serine/threonine-protein kinase Nek7 (Homo sapiens) (UniProt Q8TDX7). Nature of the experiment: Inhibition of human NEK7 assessed as remaining activity at 1 uM by ATP-competition binding assay relative to control. The essentials:
as §1

Experiment [10] addresses Ephrin type-B receptor 2 (Homo sapiens) (UniProt P29323). Nature of the experiment: Inhibition of human EPHB2 assessed as remaining activity at 1 uM by ATP-competition binding assay relative to control. In a few lines: as §1
Experiment [11] has as its target Fibroblast growth factor receptor 3 (Homo sapiens) (UniProt P22607). Put plainly: Inhibition of human FGFR3 assessed as remaining activity at 1 uM by ATP-competition binding assay relative to control. The essentials:
as §1

The target of experiment [12] is Dual specificity testis-specific protein kinase 1 (Homo sapiens) (UniProt Q15569). Put plainly: Inhibition of human TESK1 assessed as remaining activity at 1 uM by ATP-competition binding assay relative to control. The essentials: (§3)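 Single-concentration (1 μM) screen in an ATP-site-dependent competition binding assay (KINOMEscan, outsourced) covering 395 human kinases, mutants included. Non-covalent binding was read as the remaining signal relative to the control signal.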

In experiment [13] the target is Serine/threonine-protein kinase PRP4 homolog (Homo sapiens) (UniProt Q13523). Nature of the experiment: Inhibition of human PRP4 assessed as remaining activity at 1 uM by ATP-competition binding assay relative to control. The essentials:
as §3

A further experiment relates to CLL mononuclear cell. Put plainly: Antileukemic activity against human CLL mononuclear cells xenografted NSG mouse assessed as reduction in ki67 cells at 0.3 mg/ml preadministered with compound via drinking water and measured after 3 weeks by flow cytometry analysis. The experiment is classed as functional, cell-based. In a few lines:
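Primary CLL patient mononuclear cells (1 × 10^8 per mouse) engrafted into NSG mice on day 0 after busulfan priming on day −1. Vehicle or drug was given in drinking water from day −1. Mice were killed 3 weeks after engraftment; spleens homogenized, filtered and RBC-lysed; whole blood collected. Six patients, 2–5 mice per patient; paired t-test per patient.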
A general note: A xenograft is tissue or cells of one species grown in another, often human tumour cells in immunodeficient mice.

Experiment [14] concerns the target AP2-associated protein kinase 1 (Homo sapiens) (UniProt Q2M2I8). Put plainly: Inhibition of human AAK1 assessed as remaining activity at 1 uM by ATP-competition binding assay relative to control. The essentials: as §2
The target in experiment [15] is Serine/threonine-protein kinase PAK 6 (Homo sapiens) (UniProt Q9NQU5). Nature of the experiment: Inhibition of human PAK6 assessed as remaining activity at 1 uM by ATP-competition binding assay relative to control. In a few lines:
as §1

The target of experiment [16] is Mitogen-activated protein kinase kinase kinase 11 (Homo sapiens) (UniProt Q16584). Put plainly: Inhibition of human MLK3 assessed as remaining activity at 1 uM by ATP-competition binding assay relative to control. The essentials:
as §1

Experiment [17] deals with Serine/threonine-protein kinase PAK 4 (Homo sapiens) (UniProt O96013). Put plainly: Inhibition of human PAK4 assessed as remaining activity at 1 uM by ATP-competition binding assay relative to control. In a few lines:
as §1

The target of experiment [18] is 5'-AMP-activated protein kinase catalytic subunit alpha-2 (Homo sapiens) (UniProt P54646). Put plainly: Inhibition of human AMPK-alpha2 assessed as remaining activity at 1 uM by ATP-competition binding assay relative to control. In a few lines:
as §2

Experiment [19] deals with Tyrosine-protein kinase Mer (Homo sapiens) (UniProt Q12866). Nature of the experiment: Inhibition of human MERTK assessed as remaining activity at 1 uM by ATP-competition binding assay relative to control. The essentials:
as §1

The target of experiment [20] is Macrophage colony-stimulating factor 1 receptor (Homo sapiens) (UniProt P07333). Nature of the experiment: Inhibition of human CSF1R assessed as remaining activity at 1 uM by ATP-competition binding assay relative to control. The essentials:
as §2

Experiment [21] addresses Death-associated protein kinase 2 (Homo sapiens) (UniProt Q9UIK4). Put plainly: Inhibition of human DAPK2 assessed as remaining activity at 1 uM by ATP-competition binding assay relative to control. The essentials: as §2
Experiment [22] deals with Casein kinase I isoform gamma-2 (Homo sapiens) (UniProt P78368). Nature of the experiment: Inhibition of human CSNK1G2 assessed as remaining activity at 1 uM by ATP-competition binding assay relative to control. In a few lines:
as §2

Experiment [23] addresses Tyrosine-protein kinase JAK2 (Homo sapiens) (UniProt O60674). Nature of the experiment: Inhibition of human JAK2 JH1 domain assessed as remaining activity at 1 uM by ATP-competition binding assay relative to control. The essentials: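 Compound at 1μM was screened in an ATP-site-dependent competition binding assay (KINOMEscan) against a 395-kinase human panel. Signal was expressed relative to control.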

Activity calls are given as the source filed them. The rule behind the calls is not given here.

Sequence of Calcium/calmodulin-dependent protein kinase kinase 2 (Homo sapiens) (Q96RR4 2-588 limits assumed): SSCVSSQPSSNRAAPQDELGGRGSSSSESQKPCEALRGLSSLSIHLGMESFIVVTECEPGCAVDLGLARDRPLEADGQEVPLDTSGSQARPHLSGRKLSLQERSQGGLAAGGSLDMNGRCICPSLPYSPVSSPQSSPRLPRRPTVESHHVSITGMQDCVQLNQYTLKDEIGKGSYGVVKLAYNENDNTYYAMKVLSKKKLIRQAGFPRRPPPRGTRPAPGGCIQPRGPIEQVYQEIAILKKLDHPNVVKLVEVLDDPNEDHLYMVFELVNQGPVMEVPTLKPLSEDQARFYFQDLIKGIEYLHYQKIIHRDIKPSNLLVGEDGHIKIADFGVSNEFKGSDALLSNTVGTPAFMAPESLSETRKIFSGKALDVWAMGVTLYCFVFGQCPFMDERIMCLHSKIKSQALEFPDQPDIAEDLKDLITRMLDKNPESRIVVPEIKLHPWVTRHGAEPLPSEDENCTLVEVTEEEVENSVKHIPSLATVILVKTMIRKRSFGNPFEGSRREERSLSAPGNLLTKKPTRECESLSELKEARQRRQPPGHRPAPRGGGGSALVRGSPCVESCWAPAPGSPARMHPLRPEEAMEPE
Sequence of Serine/threonine-protein kinase PAK 4 (Homo sapiens) (O96013 whole entry, looked up): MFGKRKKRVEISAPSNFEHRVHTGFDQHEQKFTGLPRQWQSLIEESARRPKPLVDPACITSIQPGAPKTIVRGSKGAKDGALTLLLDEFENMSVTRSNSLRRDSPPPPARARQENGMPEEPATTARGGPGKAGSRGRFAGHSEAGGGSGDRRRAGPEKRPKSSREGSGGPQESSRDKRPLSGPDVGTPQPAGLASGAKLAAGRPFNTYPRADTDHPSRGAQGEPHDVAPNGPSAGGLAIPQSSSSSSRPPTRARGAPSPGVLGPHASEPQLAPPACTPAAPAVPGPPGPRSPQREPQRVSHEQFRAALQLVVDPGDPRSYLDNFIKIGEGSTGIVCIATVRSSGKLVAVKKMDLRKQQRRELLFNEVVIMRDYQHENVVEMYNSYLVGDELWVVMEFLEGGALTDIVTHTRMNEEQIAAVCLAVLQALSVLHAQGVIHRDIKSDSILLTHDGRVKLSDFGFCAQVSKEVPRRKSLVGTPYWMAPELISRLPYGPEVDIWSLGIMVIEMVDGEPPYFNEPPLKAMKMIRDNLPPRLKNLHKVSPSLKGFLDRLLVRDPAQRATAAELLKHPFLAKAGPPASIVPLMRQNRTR
Sequence of 5'-AMP-activated protein kinase catalytic subunit alpha-2 (Homo sapiens) (P54646 whole entry, looked up): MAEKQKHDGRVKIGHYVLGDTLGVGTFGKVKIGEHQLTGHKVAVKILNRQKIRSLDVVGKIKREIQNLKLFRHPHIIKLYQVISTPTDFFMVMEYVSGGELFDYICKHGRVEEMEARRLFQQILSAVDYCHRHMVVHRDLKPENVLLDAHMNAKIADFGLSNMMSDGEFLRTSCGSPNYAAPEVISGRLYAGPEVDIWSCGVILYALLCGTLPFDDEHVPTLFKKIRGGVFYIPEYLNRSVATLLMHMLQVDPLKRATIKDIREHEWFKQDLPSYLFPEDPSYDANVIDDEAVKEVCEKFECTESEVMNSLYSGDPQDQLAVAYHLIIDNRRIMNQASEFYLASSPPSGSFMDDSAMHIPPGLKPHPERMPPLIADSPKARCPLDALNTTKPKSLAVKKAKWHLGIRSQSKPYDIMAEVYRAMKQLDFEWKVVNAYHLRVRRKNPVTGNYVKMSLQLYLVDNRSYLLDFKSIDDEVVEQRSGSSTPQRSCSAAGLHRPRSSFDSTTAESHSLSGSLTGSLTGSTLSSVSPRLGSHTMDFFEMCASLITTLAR
Sequence of AP2-associated protein kinase 1 (Homo sapiens) (Q2M2I8 whole entry, looked up): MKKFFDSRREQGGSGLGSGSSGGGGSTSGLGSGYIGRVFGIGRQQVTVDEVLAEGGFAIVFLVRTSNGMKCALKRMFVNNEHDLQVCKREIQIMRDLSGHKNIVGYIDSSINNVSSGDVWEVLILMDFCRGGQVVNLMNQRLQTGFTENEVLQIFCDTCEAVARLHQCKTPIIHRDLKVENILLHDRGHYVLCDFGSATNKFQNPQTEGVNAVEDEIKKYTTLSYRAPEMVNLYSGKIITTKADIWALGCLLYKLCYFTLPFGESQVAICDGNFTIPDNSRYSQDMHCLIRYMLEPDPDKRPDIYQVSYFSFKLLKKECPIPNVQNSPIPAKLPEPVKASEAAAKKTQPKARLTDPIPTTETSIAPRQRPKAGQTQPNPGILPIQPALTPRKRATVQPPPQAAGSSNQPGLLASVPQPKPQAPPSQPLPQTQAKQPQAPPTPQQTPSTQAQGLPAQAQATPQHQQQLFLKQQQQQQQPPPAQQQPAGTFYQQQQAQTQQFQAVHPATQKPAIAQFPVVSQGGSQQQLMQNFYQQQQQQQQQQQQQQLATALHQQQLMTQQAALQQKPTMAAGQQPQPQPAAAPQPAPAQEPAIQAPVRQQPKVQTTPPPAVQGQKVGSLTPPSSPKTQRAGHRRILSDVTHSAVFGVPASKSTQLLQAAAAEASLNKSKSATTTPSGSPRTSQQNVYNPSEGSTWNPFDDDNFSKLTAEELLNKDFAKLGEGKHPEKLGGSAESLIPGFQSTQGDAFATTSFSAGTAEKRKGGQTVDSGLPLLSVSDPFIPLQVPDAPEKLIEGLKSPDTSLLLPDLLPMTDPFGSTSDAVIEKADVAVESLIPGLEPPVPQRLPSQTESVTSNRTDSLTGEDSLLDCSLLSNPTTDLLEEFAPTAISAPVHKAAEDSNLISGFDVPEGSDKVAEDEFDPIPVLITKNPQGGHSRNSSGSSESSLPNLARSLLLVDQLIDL
Sequence of Serine/threonine-protein kinase PRP4 homolog (Homo sapiens) (Q13523 whole entry): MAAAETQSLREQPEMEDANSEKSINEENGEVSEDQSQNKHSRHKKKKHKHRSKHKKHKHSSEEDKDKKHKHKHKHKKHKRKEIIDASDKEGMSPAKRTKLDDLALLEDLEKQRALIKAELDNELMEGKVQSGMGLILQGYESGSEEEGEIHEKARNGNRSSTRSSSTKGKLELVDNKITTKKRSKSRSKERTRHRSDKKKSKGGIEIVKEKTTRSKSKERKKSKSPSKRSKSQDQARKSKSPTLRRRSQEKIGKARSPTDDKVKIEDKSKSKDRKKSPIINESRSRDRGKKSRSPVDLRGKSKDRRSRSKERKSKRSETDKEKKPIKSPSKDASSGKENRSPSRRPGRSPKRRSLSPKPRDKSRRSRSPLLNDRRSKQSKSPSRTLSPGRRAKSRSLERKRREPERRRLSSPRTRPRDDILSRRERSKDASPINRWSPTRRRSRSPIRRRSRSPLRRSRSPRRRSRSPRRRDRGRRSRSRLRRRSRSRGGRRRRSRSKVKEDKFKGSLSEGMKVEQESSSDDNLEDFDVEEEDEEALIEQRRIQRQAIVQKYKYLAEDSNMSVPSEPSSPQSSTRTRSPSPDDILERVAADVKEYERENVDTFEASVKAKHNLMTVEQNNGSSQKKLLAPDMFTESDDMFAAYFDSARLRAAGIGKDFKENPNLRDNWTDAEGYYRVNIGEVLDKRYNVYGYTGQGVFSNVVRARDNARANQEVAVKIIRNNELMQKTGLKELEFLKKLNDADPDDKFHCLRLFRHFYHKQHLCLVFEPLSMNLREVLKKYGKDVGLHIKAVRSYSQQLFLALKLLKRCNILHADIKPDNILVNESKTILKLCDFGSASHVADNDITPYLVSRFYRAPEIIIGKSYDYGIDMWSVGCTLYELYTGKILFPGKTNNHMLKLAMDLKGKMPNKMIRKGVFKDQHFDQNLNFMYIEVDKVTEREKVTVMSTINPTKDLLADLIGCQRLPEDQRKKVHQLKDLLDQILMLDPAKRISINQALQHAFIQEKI
Sequence of Death-associated protein kinase 2 (Homo sapiens) (Q9UIK4 whole entry, looked up, canonical isoform): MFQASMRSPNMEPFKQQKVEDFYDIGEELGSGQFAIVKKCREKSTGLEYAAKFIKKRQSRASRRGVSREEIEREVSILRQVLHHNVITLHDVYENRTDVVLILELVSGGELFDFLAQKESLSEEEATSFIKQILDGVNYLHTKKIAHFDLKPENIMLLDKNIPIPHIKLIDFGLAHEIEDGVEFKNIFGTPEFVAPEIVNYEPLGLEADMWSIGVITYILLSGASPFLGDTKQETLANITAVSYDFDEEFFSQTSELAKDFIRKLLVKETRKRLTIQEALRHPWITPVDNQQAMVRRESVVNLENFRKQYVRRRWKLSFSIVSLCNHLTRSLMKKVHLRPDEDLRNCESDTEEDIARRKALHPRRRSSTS
Sequence of Casein kinase I isoform gamma-2 (Homo sapiens) (P78368 whole entry, looked up, canonical isoform): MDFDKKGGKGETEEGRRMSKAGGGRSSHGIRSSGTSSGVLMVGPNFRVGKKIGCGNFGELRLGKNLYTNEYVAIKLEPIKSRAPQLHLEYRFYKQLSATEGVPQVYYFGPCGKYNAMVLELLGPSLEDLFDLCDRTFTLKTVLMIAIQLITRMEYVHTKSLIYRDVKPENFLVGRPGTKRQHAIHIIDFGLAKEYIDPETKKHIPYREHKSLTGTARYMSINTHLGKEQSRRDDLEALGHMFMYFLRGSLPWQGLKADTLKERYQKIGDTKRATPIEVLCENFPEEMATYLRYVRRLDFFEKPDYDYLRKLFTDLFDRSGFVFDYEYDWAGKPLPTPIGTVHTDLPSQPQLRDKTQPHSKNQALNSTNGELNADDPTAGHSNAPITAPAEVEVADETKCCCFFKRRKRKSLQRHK
Sequence of Tyrosine-protein kinase HCK (Homo sapiens) (P08631 2-526 limits assumed): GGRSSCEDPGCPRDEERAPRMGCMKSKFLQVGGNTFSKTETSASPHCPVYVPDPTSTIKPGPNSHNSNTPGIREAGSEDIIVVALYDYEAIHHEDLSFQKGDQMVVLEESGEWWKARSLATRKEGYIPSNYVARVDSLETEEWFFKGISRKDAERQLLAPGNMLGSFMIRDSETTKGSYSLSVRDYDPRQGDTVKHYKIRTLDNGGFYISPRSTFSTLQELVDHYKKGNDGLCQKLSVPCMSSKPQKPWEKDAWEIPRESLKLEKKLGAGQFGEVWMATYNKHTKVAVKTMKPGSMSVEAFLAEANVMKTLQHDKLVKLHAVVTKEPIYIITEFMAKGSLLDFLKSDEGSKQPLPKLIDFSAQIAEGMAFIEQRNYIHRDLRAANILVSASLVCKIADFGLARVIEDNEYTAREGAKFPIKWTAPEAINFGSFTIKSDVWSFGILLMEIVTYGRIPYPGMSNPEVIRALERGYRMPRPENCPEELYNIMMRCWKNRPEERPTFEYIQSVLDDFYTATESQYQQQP

On to `CC#CC(=O)N1CCC[C@H]1c1nc(-c2ccc(C(=O)Nc3ccccn3)cc2)c2c(N)nccn12` [ACALABRUTINIB], for which the Activity in experiment [1] was 73%; in experiment [2] it was 87%; in experiment [3] it was 94%; in experiment [4] it was 13%; in [5], 53%; in experiment [6], 62%. Moreover, the Activity in experiment [7] worked out at 71%; in experiment [8] it was 93%; in [9], 80%; in [10], 69%; in [11], 87%; in [12] it was 83%. Also, the Activity is 86% in [13]; 86% in experiment [14]; 94% in experiment [15]; 94% in [16]; 88% in [17]; 84% in experiment [18]. For the same molecule, the Activity is 77% in [19]; 84% in experiment [20]; 80% in experiment [21]; 82% in [22]; 81% in experiment [23]. Also, the outcome in the experiment with CLL mononuclear cell was Active.
